Results as given in ChEMBL document CHEMBL4616723, “Discovery of Antibacterials That Inhibit Bacterial RNA Polymerase Interactions with Sigma Factors” (J Med Chem, 2020).
≈ marks a conversion by molar mass, not a printed value. Calls of active or inactive are those of the source. The calls are words filed in the database; no cut-off is given here.

Tests used:
Enterobacter cloacae = experiment: Antibacterial activity against Enterobacter cloacae ATCC 13047 after 20 hrs by CLSI based-broth microdilution method; format: functional; conditions: subsp. cloacae ATCC 13047, 20 h
Acinetobacter baumannii = experiment: Antibacterial activity against Acinetobacter baumannii ATCC 19606 after 20 hrs by CLSI based-broth microdilution method; format: functional; conditions: ATCC 19606 = CIP 70.34 = JCM 6841, 20 h
Pseudomonas aeruginosa = experiment: Antibacterial activity against Pseudomonas aeruginosa ATCC 27853 after 20 hrs by CLSI based-broth microdilution method; format: functional; conditions: ATCC 27853, 20 h
Escherichia coli = experiment: Antibacterial activity against Escherichia coli ATCC 25922 after 20 hrs by CLSI based-broth microdilution method; format: functional; conditions: ATCC 25922, 20 h
Klebsiella pneumoniae = experiment: Antibacterial activity against Klebsiella pneumoniae ATCC 700603 after 20 hrs by CLSI based-broth microdilution method; format: functional; conditions: ATCC 700603, 20 h
Streptococcus pneumoniae [1] = experiment: Antibacterial activity against Streptococcus pneumoniae ATCC 49619 after 16 to 20 hrs by CLSI based-broth microdilution method; format: functional
[2] = Inhibition of N-terminal SmBiT-fused Bacillus subtilis RNAP subunit beta' CH region expressed in Escherichia coli BL21(DE3)pLysS interaction with C- terminal LgBiT-fused Bacillus subtilis RNA polymerase sigma factor SigA expressed in Escherichia coli BL21(DE3)pLysS preincubated for 10 mins followed by RNA polymerase sigma factor SigA addition and measured after 10 mins by nano-glo luciferase assay
In short: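 Split-luciferase complementation in PBS: N-SmBiT-CH (2.5 μM stock) mixed with compound at desired concentrations, 10 min at 37 °C. C-LgBiT-σA (2.5 μM stock) then added, another 10 min at 37 °C. Equal volume of Nano-Glo substrate added and luminescence read. No-drug control included. Run in triplicate with technical repeats.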

Streptococcus pneumoniae [3] = experiment: Antibacterial activity against Streptococcus pneumoniae ATCC 49619 after 20 hrs by CLSI based-broth microdilution method; format: functional; conditions: ATCC 49619, 20 h
[4] = tested on: Staphylococcus epidermidis; experiment: Antibacterial activity against Staphylococcus epidermidis ATCC 12228 after 20 hrs by CLSI based-broth microdilution method; format: functional; conditions: ATCC 12228, 20 h
[5] = tested on: Staphylococcus saprophyticus; experiment: Antibacterial activity against Staphylococcus saprophyticus ATCC 15305 after 20 hrs by CLSI based-broth microdilution method; format: functional; conditions: subsp. saprophyticus ATCC 15305, 20 h
Enterococcus faecalis = experiment: Antibacterial activity against Enterococcus faecalis ATCC 19433 after 20 hrs by CLSI based-broth microdilution method; format: functional; conditions: ATCC 19433, 20 h
Staphylococcus aureus [6] = experiment: Antibacterial activity against Staphylococcus aureus ATCC 25923 after 20 hrs by CLSI based-broth microdilution method; format: functional; conditions: ATCC 25923, 20 h
Streptococcus agalactiae = experiment: Antibacterial activity against Streptococcus agalactiae ATCC 12386 after 20 hrs by CLSI based-broth microdilution method; format: functional; conditions: ATCC 12386, 20 h
Staphylococcus aureus [7] = experiment: Antibacterial activity against Staphylococcus aureus ATCC 29213 after 20 hrs by CLSI based-broth microdilution method; format: functional; conditions: ATCC 29213, 20 h
Streptococcus pyogenes = experiment: Antibacterial activity against Streptococcus pyogenes ATCC 19615 after 20 hrs by CLSI based-broth microdilution method; format: functional; conditions: ATCC 19615, 20 h
HepG2 = experiment: Cytotoxicity against human HepG2 cells after 48 to 72 hrs by MTT assay; format: cell-based
A549 = experiment: Cytotoxicity against human A549 cells after 48 to 72 hrs by MTT assay; format: cell-based
[8] = Haemolytic activity in human erythrocytes at 0.1 to 10 ug/ml relative to control; format: ADME, cell-based, Erythrocyte; conditions: read-out: Activity
In short: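 Human erythrocytes washed in 150 mM NaCl, resuspended in PBS pH 7.4 (2% blood); compound at final 0.1, 1 and 10 μg/mL (0.5% DMSO) for 45 min at 37 °C, n = 6; spun at 500g, 4 °C; supernatant absorbance read at 540 nm; 1% Triton X-100 as positive and PBS as negative control; % lysis calculated.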

[9] = Therapeutic index, ratio of CC50 for human A549 cells to MIC for Streptococcus pneumoniae ATCC 49619; format: toxicity; conditions: read-out: TI
[10] = Therapeutic index, ratio of CC50 for human HepG2 cells to MIC for Streptococcus pneumoniae ATCC 49619; format: toxicity; conditions: read-out: TI
[11] = Apparent permeability across apical to basolateral membrane in human Caco2 cells at 10 ug/ml by LC-MS/MS analysis; format: ADME, cell-based; conditions: Caco-2
In short: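 Caco-2 monolayers grown 21–28 days on Transwell polycarbonate membranes, TEER ≥165 Ω cm2; preincubated 20 min at 37 °C in transport buffer; apical-to-basolateral transport only, pH 7.4 on both sides; receiver sampled over time under sink conditions; concentrations measured by LC–MS/MS.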

Streptococcus pneumoniae [12] = experiment: Antibacterial activity against Streptococcus pneumoniae ATCC 49619 assessed as reduction in pneumolysin release at 0.25 to 0.5 times MIC incubated for 16 to 20 hrs by Western blot analysis; format: functional, organism-based
In short: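 Overnight static culture in brain–heart infusion broth, with or without serially diluted compound; rifampicin and ceftriaxone controls at twofold dilutions from 2 to 0.002 μg/mL; untreated control. […] Western blot probed with rabbit polyclonal anti-pneumolysin (1:1000) and HRP anti-rabbit secondary, ECL chemiluminescence; band intensity normalized to untreated control.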

| SMILES | MIC (Enterobacter cloacae) [µg/mL] | MIC (Acinetobacter baumannii) [µg/mL] | MIC (Pseudomonas aeruginosa) [µg/mL] | MIC (Escherichia coli) [µg/mL] | MIC (Klebsiella pneumoniae) [µg/mL] | IC50 [2] [µM] | MIC (Streptococcus pneumoniae [3]) [µg/mL] | MIC [4] [µg/mL] | MIC [5] [µg/mL] | MIC (Enterococcus faecalis) [µg/mL] | MIC (Staphylococcus aureus [6]) [µg/mL] | MIC (Streptococcus agalactiae) [µg/mL] | MIC (Staphylococcus aureus [7]) [µg/mL] | MIC (Streptococcus pyogenes) [µg/mL] | CC50 (HepG2) [µM] | CC50 (A549) [µM] | selectivity ratio [9] | selectivity ratio [10] | also measured |
| --- | --- | --- | --- | --- | --- | --- | --- | --- | --- | --- | --- | --- | --- | --- | --- | --- | --- | --- | --- |
| Nc1cccc(Sc2ccc(C(=O)c3ccccc3C(=O)O)cc2[N+](=O)[O-])c1 | > 256 | > 256 | > 256 | > 256 | > 256 | – | – | – | – | – | – | – | – | – | – | – | – | – | MIC (Streptococcus pneumoniae [1]): 64 µg/mL (≈ 162 µM) |
| O=C(O)c1ccccc1C(=O)c1ccc(Sc2ccc(Cl)c(Cl)c2)cc1 | > 256 | > 256 | > 256 | > 256 | > 256 | 67 | 16 (≈ 39.7 µM) | – | – | – | – | – | – | – | – | – | – | – | – |
| O=C(O)c1cccc(NCc2ccc(Sc3ccc(Cl)c(Cl)c3)c([N+](=O)[O-])c2)c1 | > 256 | > 256 | > 256 | > 256 | > 256 | 42.9 | – | 8 (≈ 17.8 µM) | 8 (≈ 17.8 µM) | 8 (≈ 17.8 µM) | 8 (≈ 17.8 µM) | 8 (≈ 17.8 µM) | 8 (≈ 17.8 µM) | 8 (≈ 17.8 µM) | – | – | – | – | – |
| O=C(O)c1ccccc1NCc1ccc(Sc2ccc(Cl)c(Cl)c2)c([N+](=O)[O-])c1 | > 256 | > 256 | > 256 | > 256 | > 256 | 11.6 | – | 4 (≈ 8.9 µM) | 4 (≈ 8.9 µM) | 8 (≈ 17.8 µM) | 8 (≈ 17.8 µM) | 4 (≈ 8.9 µM) | 4 (≈ 8.9 µM) | 4 (≈ 8.9 µM) | 170 | 252 | 57 | 38 | hemolysis [8]: < 10%; Papp A→B at 10 ug/ml [11]: 36.2 ×10⁻⁶ cm/s |
| O=C(O)c1ccc(Br)c(NCc2ccc(Sc3ccc(Cl)c(Cl)c3)c([N+](=O)[O-])c2)c1 | > 256 | > 256 | > 256 | > 256 | > 256 | – | 4 (≈ 7.57 µM) | – | – | – | – | – | – | – | 92.6 | 67.7 | 18 | 24 | – |
| Nc1cc(Cl)ccc1Sc1ccc(C(=O)c2ccccc2C(=O)O)cc1[N+](=O)[O-] | > 256 | > 256 | > 256 | > 256 | > 256 | – | – | – | – | – | – | – | – | – | – | – | – | – | MIC (Streptococcus pneumoniae [1]): 64 µg/mL (≈ 149 µM) |
| Nc1ccc(Sc2ccc(C(=O)c3ccccc3C(=O)O)cc2[N+](=O)[O-])cc1 | > 256 | > 256 | > 256 | > 256 | > 256 | – | – | – | – | – | – | – | – | – | – | – | – | – | MIC (Streptococcus pneumoniae [1]): 128 µg/mL (≈ 325 µM) |
| O=C(O)c1ccc(Cl)c(NCc2ccc(Sc3ccc(Cl)c(Cl)c3)c([N+](=O)[O-])c2)c1 | > 256 | > 256 | > 256 | > 256 | > 256 | 15 | – | 4 (≈ 8.27 µM) | 4 (≈ 8.27 µM) | 4 (≈ 8.27 µM) | 8 (≈ 16.5 µM) | 4 (≈ 8.27 µM) | 8 (≈ 16.5 µM) | 4 (≈ 8.27 µM) | 110 | 116 | 28 | 27 | hemolysis [8]: < 10% |
| Nc1ccccc1Sc1ccc(C(=O)c2ccccc2C(=O)O)cc1[N+](=O)[O-] | > 256 | > 256 | > 256 | > 256 | > 256 | – | – | > 256 | 256 (≈ 649 µM) | 256 (≈ 649 µM) | > 256 | > 256 | > 256 | 256 (≈ 649 µM) | – | – | – | – | – |
| O=C(O)c1c(Cl)cccc1NCc1ccc(Sc2ccc(Cl)c(Cl)c2)c([N+](=O)[O-])c1 | > 256 | > 256 | > 256 | > 256 | > 256 | 25.1 | – | 4 (≈ 8.27 µM) | 8 (≈ 16.5 µM) | 8 (≈ 16.5 µM) | 8 (≈ 16.5 µM) | 4 (≈ 8.27 µM) | 8 (≈ 16.5 µM) | 2 (≈ 4.13 µM) | 97.7 | 93.3 | 11 | 12 | – |
| CO/N=C(\C(=O)N[C@@H]1C(=O)N2C(C(=O)O)=C(CSc3nc(=O)c(O)nn3C)CS[C@H]12)c1csc(N)n1 | – | – | – | – | – | – | – | – | – | – | – | – | – | – | – | – | – | – | Activity (Streptococcus pneumoniae [12]): inactive |
| Nc1ccccc1Sc1ccc(C(=O)Nc2ccc(C(=O)O)cc2)cc1[N+](=O)[O-] | > 256 | > 256 | > 256 | > 256 | > 256 | 97 | 256 (≈ 625 µM) | – | – | – | – | – | – | – | – | – | – | – | – |
| CO[C@H]1/C=C/O[C@@]2(C)Oc3c(C)c(O)c4c(O)c(c(/C=N/N5CCN(C)CC5)c(O)c4c3C2=O)NC(=O)/C(C)=C\C=C\[C@H](C)[C@H](O)[C@@H](C)[C@@H](O)[C@@H](C)[C@H](OC(C)=O)[C@@H]1C [RIFAMPIN] | – | – | – | – | – | – | 0.0625 (≈ 0.0759 µM) | 0.03 (≈ 0.0365 µM) | 0.03 (≈ 0.0365 µM) | 4 (≈ 4.86 µM) | 0.01 (≈ 0.0122 µM) | 0.03 (≈ 0.0365 µM) | 0.03 (≈ 0.0365 µM) | 0.03 (≈ 0.0365 µM) | – | – | – | – | Activity (Streptococcus pneumoniae [12]): Active |
